Like-named read-outs stand apart in the source and are kept apart here.
Legend:
NCI-H226 = experiment: NCI 60-cell line screen; assay type: cell-based, human
MALME-3M = experiment: NCI 60-cell line screen; assay type: cell-based, human
MDA-MB-468 = experiment: NCI 60-cell line screen; assay type: cell-based, human
SF-295 = experiment: NCI 60-cell line screen; assay type: cell-based, human
Summary of the method: (§1)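 Test compounds were submitted to the National Cancer Institute and run under NCI's standard 60-cell-line protocols. Read-outs were taken from percent-growth versus log-concentration curves.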

HCC-2998 = experiment: NCI 60-cell line screen; assay type: cell-based, human
MOLT-4 = experiment: NCI 60-cell line screen; assay type: cell-based, human
SNB-75 = experiment: NCI 60-cell line screen; assay type: cell-based, human
Summary of the method: as §1

BT-549 = experiment: NCI 60-cell line screen; assay type: cell-based, human
IGROV1 = experiment: NCI 60-cell line screen; assay type: cell-based, human
NCI-H522 = experiment: NCI 60-cell line screen; assay type: cell-based, human
786-0 = experiment: NCI 60-cell line screen; assay type: cell-based, human
SK-MEL-28 = experiment: NCI 60-cell line screen; assay type: cell-based, human
Summary of the method: as §1

COLO 205 = experiment: NCI 60-cell line screen; assay type: cell-based, human
HL-60(TB) = conditions: leukemia
KM12 = experiment: NCI 60-cell line screen; assay type: cell-based, human
OVCAR-3 = experiment: NCI 60-cell line screen; assay type: cell-based, human
A549/ATCC = experiment: NCI 60-cell line screen; assay type: cell-based, human
UACC-257 = experiment: NCI 60-cell line screen; assay type: cell-based, human
Summary of the method: as §1

UACC-62 = experiment: NCI 60-cell line screen; assay type: cell-based, human
Summary of the method: as §1

MDA-MB-435 = experiment: NCI 60-cell line screen; assay type: cell-based, human
SF-268 = experiment: NCI 60-cell line screen; assay type: cell-based, human
Summary of the method: as §1

T-47D = experiment: NCI 60-cell line screen; assay type: cell-based, human
Summary of the method: as §1

PI3Kγ enzyme = PI3Kγ enzyme (Homo sapiens, UniProt P48736); experiment: Adapta universal kinase assay, anti-PI3Kγ activity; assay type: biochemical
Sequence of PI3Kγ enzyme (P48736 whole entry): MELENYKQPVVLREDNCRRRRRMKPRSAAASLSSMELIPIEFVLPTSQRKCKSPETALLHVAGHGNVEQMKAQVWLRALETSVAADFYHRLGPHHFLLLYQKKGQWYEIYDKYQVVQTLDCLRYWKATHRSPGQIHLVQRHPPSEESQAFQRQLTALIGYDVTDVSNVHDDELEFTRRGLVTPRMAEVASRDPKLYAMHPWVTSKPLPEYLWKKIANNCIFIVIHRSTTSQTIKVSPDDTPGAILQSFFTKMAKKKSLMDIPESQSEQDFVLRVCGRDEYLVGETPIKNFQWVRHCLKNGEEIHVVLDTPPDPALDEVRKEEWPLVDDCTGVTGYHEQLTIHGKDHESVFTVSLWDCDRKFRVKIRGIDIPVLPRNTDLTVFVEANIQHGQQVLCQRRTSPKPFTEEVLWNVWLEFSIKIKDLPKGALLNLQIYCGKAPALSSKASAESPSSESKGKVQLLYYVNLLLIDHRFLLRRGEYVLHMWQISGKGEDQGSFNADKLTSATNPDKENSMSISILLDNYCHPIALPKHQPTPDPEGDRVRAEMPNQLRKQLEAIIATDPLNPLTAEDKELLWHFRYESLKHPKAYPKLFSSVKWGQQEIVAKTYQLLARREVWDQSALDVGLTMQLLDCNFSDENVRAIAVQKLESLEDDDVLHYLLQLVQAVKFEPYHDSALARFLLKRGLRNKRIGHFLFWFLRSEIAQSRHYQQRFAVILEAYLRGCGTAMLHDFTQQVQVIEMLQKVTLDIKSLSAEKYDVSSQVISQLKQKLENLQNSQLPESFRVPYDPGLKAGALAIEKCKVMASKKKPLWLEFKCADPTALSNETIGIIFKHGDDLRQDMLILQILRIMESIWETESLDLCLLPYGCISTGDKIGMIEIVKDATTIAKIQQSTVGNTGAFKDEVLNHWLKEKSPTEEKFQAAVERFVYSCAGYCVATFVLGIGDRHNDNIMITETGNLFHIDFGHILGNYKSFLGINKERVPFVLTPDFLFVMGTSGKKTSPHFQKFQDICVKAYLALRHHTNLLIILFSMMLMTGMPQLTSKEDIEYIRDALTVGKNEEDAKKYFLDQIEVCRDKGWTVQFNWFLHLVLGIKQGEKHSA
Summary of the method: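 Adapta ADP-detection TR-FRET immunoassay with test compound at 100 μM. The kinase reaction runs 60 min. It is then stopped by a detection solution of EDTA, europium-labelled anti-ADP antibody and Alexa Fluor 647-labelled ADP tracer. ADP formed displaces the tracer and lowers the TR-FRET signal. ADP formation is calculated from the emission ratio.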

NCI-H460 = experiment: NCI 60-cell line screen; assay type: cell-based, human
NCI/ADR-RES = experiment: NCI 60-cell line screen; assay type: cell-based, human

O=C(CNc1ccc([N+](=O)[O-])cc1)Nc1nc2ccccc2s1 [OMS5, N-(1,3-benzothiazol-2-yl)-2-(4-nitroanilino)acetamide]
GI50 (NCI-H226; Homo sapiens, NCI-H226): 0.6 µM | IC50 (NCI-H226; Homo sapiens, NCI-H226): 3 µM | CC50 (NCI-H226; Homo sapiens, NCI-H226, read-out: LC50): > 100 µM | TGI (NCI-H226; NCI-H226, non-small cell lung cancer): 4.9 µM | GI50 (MALME-3M; Homo sapiens, Malme-3M): 1.1 µM | IC50 (MALME-3M; Homo sapiens, Malme-3M): 2.1 µM | CC50 (MALME-3M; Homo sapiens, Malme-3M, read-out: LC50): 5 µM | TGI (MALME-3M; MALME-3M, melanoma): 2.3 µM | GI50 (MDA-MB-468; Homo sapiens, MDA-MB-468): 0.4 µM | IC50 (MDA-MB-468; Homo sapiens, MDA-MB-468): 1.8 µM | CC50 (MDA-MB-468; Homo sapiens, MDA-MB-468, read-out: LC50): 5.3 µM | TGI (MDA-MB-468; MDA-MB-468, breast cancer): 1.8 µM | GI50 (SF-295; Homo sapiens, SF-295): 0.7 µM | IC50 (SF-295; Homo sapiens, SF-295): 1.4 µM | CC50 (SF-295; Homo sapiens, SF-295, read-out: LC50): 24 µM | TGI (SF-295; SF-295, CNS cancer): 4.4 µM | TGI (HCC-2998; HCC-2998, colon cancer): 2.2 µM | GI50 (HCC-2998; Homo sapiens, HCC 2998): 0.9 µM | IC50 (HCC-2998; Homo sapiens, HCC 2998): 1.6 µM | CC50 (HCC-2998; Homo sapiens, HCC 2998, read-out: LC50): 5.3 µM | GI50 (MOLT-4; Homo sapiens, MOLT-4): 0.4 µM | IC50 (MOLT-4; Homo sapiens, MOLT-4): 0.6 µM | CC50 (MOLT-4; Homo sapiens, MOLT-4, read-out: LC50): > 100 µM | TGI (MOLT-4; MOLT-4, leukemia): 12 µM | GI50 (SNB-75; Homo sapiens, SNB-75): 1.4 µM | IC50 (SNB-75; Homo sapiens, SNB-75): 3 µM | CC50 (SNB-75; Homo sapiens, SNB-75, read-out: LC50): 5.9 µM | TGI (SNB-75; SNB-75, CNS cancer): 2.9 µM | TGI (BT-549; BT-549, breast cancer): 6.5 µM | GI50 (BT-549; Homo sapiens, BT-549): 2 µM | IC50 (BT-549; Homo sapiens, BT-549): 5.4 µM | CC50 (BT-549; Homo sapiens, BT-549, read-out: LC50): 27.5 µM | GI50 (IGROV1; Homo sapiens, IGROV-1): 0.8 µM | IC50 (IGROV1; Homo sapiens, IGROV-1): 1.8 µM | CC50 (IGROV1; Homo sapiens, IGROV-1, read-out: LC50): > 100 µM | TGI (IGROV1; IGROV1, ovarian cancer): 12 µM | GI50 (NCI-H522; Homo sapiens, NCI-H522): 0.7 µM | IC50 (NCI-H522; Homo sapiens, NCI-H522): 2.1 µM | CC50 (NCI-H522; Homo sapiens, NCI-H522, read-out: LC50): 6.3 µM | TGI (NCI-H522; NCI-H522, non-small cell lung cancer): 2.3 µM | TGI (786-0; 786-0, renal cancer): 12 µM | GI50 (786-0; Homo sapiens, 786-0): 0.5 µM | IC50 (786-0; Homo sapiens, 786-0): 0.9 µM | CC50 (786-0; Homo sapiens, 786-0, read-out: LC50): 43.7 µM | GI50 (SK-MEL-28; Homo sapiens, SK-MEL-28): 1.6 µM | IC50 (SK-MEL-28; Homo sapiens, SK-MEL-28): 3 µM | CC50 (SK-MEL-28; Homo sapiens, SK-MEL-28, read-out: LC50): 6.9 µM | TGI (SK-MEL-28; SK-MEL-28, melanoma): 3.3 µM | TGI (COLO 205; COLO 205, colon cancer): 1.5 µM | GI50 (COLO 205; Homo sapiens, COLO 205): 0.4 µM | IC50 (COLO 205; Homo sapiens, COLO 205): 0.7 µM | CC50 (COLO 205; Homo sapiens, COLO 205, read-out: LC50): 4.7 µM | TGI (HL-60(TB)): 14 µM | GI50 (KM12; Homo sapiens, KM12): 1.2 µM | IC50 (KM12; Homo sapiens, KM12): 2.5 µM | CC50 (KM12; Homo sapiens, KM12, read-out: LC50): 52.5 µM | TGI (KM12; KM12, colon cancer): 12 µM | GI50 (OVCAR-3; Homo sapiens, OVCAR-3): 1.9 µM | IC50 (OVCAR-3; Homo sapiens, OVCAR-3): 4 µM | CC50 (OVCAR-3; Homo sapiens, OVCAR-3, read-out: LC50): > 100 µM | TGI (OVCAR-3; OVCAR-3, ovarian cancer): 9.1 µM | TGI (A549/ATCC; A549/ATCC, non-small cell lung cancer): 28 µM | GI50 (A549/ATCC; Homo sapiens, A549): 0.8 µM | IC50 (A549/ATCC; Homo sapiens, A549): 1.5 µM | CC50 (A549/ATCC; Homo sapiens, A549, read-out: LC50): > 100 µM | GI50 (UACC-257; Homo sapiens, UACC-257): 1.3 µM | IC50 (UACC-257; Homo sapiens, UACC-257): 2.5 µM | CC50 (UACC-257; Homo sapiens, UACC-257, read-out: LC50): 6.3 µM | TGI (UACC-257; UACC-257, melanoma): 2.8 µM | GI50 (UACC-62; Homo sapiens, UACC-62): 1.1 µM | IC50 (UACC-62; Homo sapiens, UACC-62): 2 µM | CC50 (UACC-62; Homo sapiens, UACC-62, read-out: LC50): 5.5 µM | TGI (UACC-62; UACC-62, melanoma): 2.5 µM | GI50 (MDA-MB-435; Homo sapiens, MDA-MB-435): 0.7 µM | IC50 (MDA-MB-435; Homo sapiens, MDA-MB-435): 1.3 µM | CC50 (MDA-MB-435; Homo sapiens, MDA-MB-435, read-out: LC50): 4.8 µM | TGI (MDA-MB-435; MDA-MB-435, melanoma): 2 µM | GI50 (SF-268; Homo sapiens, SF-268): 1.3 µM | IC50 (SF-268; Homo sapiens, SF-268): 3.5 µM | CC50 (SF-268; Homo sapiens, SF-268, read-out: LC50): 51.3 µM | TGI (SF-268; SF-268, CNS cancer): 6.6 µM | GI50 (T-47D; Homo sapiens, T47D): 1 µM | IC50 (T-47D; Homo sapiens, T47D): 4.6 µM | CC50 (T-47D; Homo sapiens, T47D, read-out: LC50): 74.1 µM | TGI (T-47D; T-47D, breast cancer): 4.6 µM | inhibition at 100 µM (PI3Kγ enzyme; read-out: % of inhibition (mean) against PI3Kγ enzyme): 0% | inhibition at 100 µM (PI3Kγ enzyme; read-out: % of inhibition against PI3Kγ enzyme, point 1): 0% | inhibition at 100 µM (PI3Kγ enzyme; read-out: % of inhibition against PI3Kγ enzyme, point 2): 0% | GI50 (NCI-H460; Homo sapiens, NCI-H460): 0.4 µM | IC50 (NCI-H460; Homo sapiens, NCI-H460): 0.5 µM | CC50 (NCI-H460; Homo sapiens, NCI-H460, read-out: LC50): 39.8 µM | TGI (NCI-H460; NCI-H460, non-small cell lung cancer): 3.3 µM | GI50 (NCI/ADR-RES; Homo sapiens): 0.6 µM | IC50 (NCI/ADR-RES; Homo sapiens): 1.3 µM | CC50 (NCI/ADR-RES; Homo sapiens, read-out: LC50): 53.7 µM | TGI (NCI/ADR-RES; ovarian cancer): 4.6 µM

— article PMC10975593 (ACS Omega, 2024)
